An excerpt weighted towards active compounds, which were near 3.3% of everything screened.
PRMT1 FP inh – blocks human protein arginine methyltransferase 1. recombinant PRMT1, activity-based probe fluorescence polarization. inhibition, % at 2.79 µM. 370,000 tested, 1.3% active. AID 652257;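 active = inhibition above about 21% made by adding two undisclosed values, limit read from the data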
Target sequence (Q99873 whole entry, looked up): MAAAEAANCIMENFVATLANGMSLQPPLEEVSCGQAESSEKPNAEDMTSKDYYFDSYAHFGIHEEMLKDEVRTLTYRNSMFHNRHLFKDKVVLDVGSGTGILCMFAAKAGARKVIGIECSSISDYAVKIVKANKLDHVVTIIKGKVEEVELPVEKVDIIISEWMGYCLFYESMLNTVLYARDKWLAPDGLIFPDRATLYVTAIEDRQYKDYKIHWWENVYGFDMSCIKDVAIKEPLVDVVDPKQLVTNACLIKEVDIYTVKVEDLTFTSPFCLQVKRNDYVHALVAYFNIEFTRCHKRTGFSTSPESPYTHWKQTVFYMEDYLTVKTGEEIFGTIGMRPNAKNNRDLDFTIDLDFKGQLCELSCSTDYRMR
ABHD4 inh – ABHD4 (mouse) inhibition, primary FP screen; Q8VD66; purified mABHD4, FP-Rh probe fluorescence polarization; inhibition, % at 8.92 µM; 370,000 tested, 0.54% active;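 active = inhibition exceeding the mean over every tested compound plus 3 SD, cut at about 30% in these data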;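 also: 0% = plate median of compound wells and 100% = S159A mutant with DMSO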
Target sequence (Q8VD66 whole entry, looked up): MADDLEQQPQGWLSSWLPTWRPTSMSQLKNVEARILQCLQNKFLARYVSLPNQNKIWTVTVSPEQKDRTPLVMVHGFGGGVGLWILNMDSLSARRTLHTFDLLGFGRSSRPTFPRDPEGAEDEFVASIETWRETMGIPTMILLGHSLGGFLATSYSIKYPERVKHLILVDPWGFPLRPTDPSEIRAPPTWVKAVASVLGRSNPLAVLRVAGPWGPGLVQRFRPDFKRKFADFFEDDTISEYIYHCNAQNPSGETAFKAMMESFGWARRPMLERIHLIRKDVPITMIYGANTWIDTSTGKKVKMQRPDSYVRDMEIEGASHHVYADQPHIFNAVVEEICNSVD
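Material: mouse ABHD4 enzyme, wild type; Benchmarks: S159A mutant high control, sample median low control; Buffer or medium: HEPES pH 7.0, NaCl, Pluronic buffer; Signal: fluorescence polarization; Read-out: percent inhibition of probe binding, normalized to plate controls; Timing: pre-incubation 45 min, probe exposure 60 min, at 25 °C; Dosing: 8.92 µM, single dose.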
SIAE inh – blocks human sialic acid acetylesterase; 370,000 tested, 0.69% active; SIAE FP-Rh probe binding, fluorescence polarization; inhibition, % at 9.66 µM; AID 1053197;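 active = inhibition above a cutoff: mean of compounds within the control limits plus 3 SD of those, cut at about 17% in these data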;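 also: 0% = plate median of compound wells and 100% = probe without SIAE protein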
HTRA1 inhibitor – HTRA1 (human) protease inhibition; Q92743; recombinant HTRA1, FP-rhodamine activity-based probe, fluorescence polarization; inhibition, % at 5.96 µM; 340,000 tested, 0.5% active; in the data active = inhibition above about 36%;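 also: 0% = enzyme with DMSO and 100% = wells lacking enzyme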
rCAG binder – molecules binding r(CAG) RNA repeats; r(CAG) RNA repeat, TO-PRO-1 dye displacement fluorescence; inhibition, % at 3 µM; 370,000 tested, 1.3% active; AID 651821;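 active = inhibition above the plate cutoff, the mean of all test compounds on that plate plus 3 SD, cut at about 35% in these data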;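 also: 0% = DMSO alone and 100% = 100 µM mitoxantrone as full dye displacement; higher means more dye released from RNA so lower well fluorescence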
ABHD4 confirm – ABHD4 (mouse) inhibition, FP confirmation; shares compounds with ABHD4 inh; purified mABHD4, FP-Rh probe fluorescence polarization; inhibition, % at 8.92 µM; 1,800 tested, 55% active;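 active = mean inhibition across replicates above the hit cutoff set in the primary screen, cut at about 30% in these data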;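 also: 0% = wild-type ABHD4 with DMSO and 100% = catalytically dead S159A mutant with DMSO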
An asterisk follows results filed as active; x = not tested or not shown; ! = a repeat was not active.

SMILES	PRMT1 FP inh	ABHD4 inh	SIAE inh	HTRA1 inhibitor	rCAG binder	ABHD4 confirm
COc1ccccc1NS(=O)(=O)c1cc(N/C(=N/S(=O)(=O)c2ccccc2)c2ccc(F)cc2)ccc1Cl	3.9	-72.5	-91.7	-49.3	16.2	x
Oc1ccc(N=Cc2cc(Br)c(N3CCOCC3)o2)cc1	10.2	42.2*	3.6	14.9	8.4	6.2
O=[N+]([O-])c1ccccc1N=Nc1ccc(O)cc1O	4.2	31.6*	12.4	x	16.1	53.6*
Cc1cc(C)nc(SCC(=O)Nc2ccc(S(=O)(=O)Nc3nccs3)cc2)n1	0.3	1.1	6.6	-1.8	12.2	x
CCOC(=O)c1c(C)[nH]c2cc(Br)c(O)cc12	0.6	38.8*	6.2	0.4	1.3	59.7*
CC(=O)Nc1ccc(NC(=O)COC(=O)c2ccccn2)cc1	-2.5	3.0	-0.2	6.0	-0.3	x
CC(=O)N(CN1C(=O)c2ccccc2C1=O)c1ccc2c(c1)oc1ccccc12	1.0	1.0	4.6	-0.5	2.4	x
C[C@@H]1C=CCCO[C@]12C(=O)N(CC1CC1)c1cccc(Br)c12	-4.4	39.7*	8.7	x	-1.6	40.0*
CC(C)CCNC(=O)c1ccc2c(SCC(=O)O)c3c(nc2c1)CCC3	0.3	45.6*	-0.8	-10.4	3.5	9.4
O=C(Nc1nc2nccc(-c3ccccc3)n2n1)C(Cl)(Cl)Cl	0.2	-0.9	-4.3	2.8	3.6	x
Nc1[nH]c(C(=O)c2ccc(Br)cc2)c(-c2ccc3ccccc3c2)c1C(=O)NCCc1c[nH]c2ccccc12	2.0	30.2*	10.0	x	17.6	34.7*
COc1ccccc1C(=O)Nc1ccc(S(=O)(=O)Nc2cc(C)nc(C)n2)cc1	-2.4	-8.3	-11.6	1.3	10.1	x
CC(=O)Oc1ccc(C(=O)OCC(=O)c2c(N)n(C)c(=O)n(C)c2=O)cc1OC(C)=O	-0.3	45.6*	5.1	12.7	-2.3	3.9
Nc1[nH]c(C(=O)c2ccccc2)c(-c2ccc(Cl)c(Cl)c2)c1C(=O)NCCc1c[nH]c2ccccc12	1.0	32.6*	10.7	x	14.0	18.7
COC(=O)c1cc(-c2cnc(OC)nc2OC)c(=O)n2c1CCC2	4.5	-6.3	-0.1	x	0.8	x
CCOc1ccc(NC(=O)c2sc3nc(N4CCOCC4)c4c(c3c2N)CCCC4)cc1	17.0	-2.5	9.5	-17.4	4.4	x
Cc1c(C#N)c(O)[nH]c(=O)c1N=Nc1ccc(S(N)(=O)=O)cc1	-1.0	38.5*	7.5	9.0	19.5	46.6*
Fc1ccccc1N1CCN(c2nc(-c3cccs3)nc3ccccc23)CC1	6.4	32.8*	-10.0	-26.2	2.1	-24.6
C[C@@H]1CN([C@@H](C)CO)C(=O)c2cc(Br)cnc2O[C@H]1CN(C)S(=O)(=O)c1cccs1	6.0	4.2	4.5	3.1	-0.5	x
COc1ccc(-c2nc3ccc(Br)cn3c2Cc2cccc(F)c2)cc1OC	5.5	8.2	-3.3	x	15.3	x
COc1cccc(C(C(=O)NC2CCCC2)N2CCN(c3cc(C)ccc3C)CC2)c1OC (stereo not drawn)	3.2	47.9*	1.7	x	5.5	6.1
COc1ccc(OCC(=O)Nc2ccc(N3CCN(C(=O)c4ccccc4)CC3)c(Cl)c2)cc1	1.6	-1.5	-6.9	-28.9	-0.1	x
CC1(C)CC(=O)C2=C(C1)Nc1cc(Cl)ccc1S2	3.0	9.9	5.3	6.2	-4.8	x
CC(C)(C)c1ccc(C#C[C@@H]2C=C[C@@H](O)[C@@H](CO)O2)cc1	-1.1	-2.4	8.3	x	-1.0	x
S=C(NC1CCCCC1)N(CCc1nc2ccccc2[nH]1)C1CCCC1	1.1	50.7*	-1.4	-23.2	-4.4	52.9*
SMILES	PRMT1 FP inh	ABHD4 inh	SIAE inh	HTRA1 inhibitor	rCAG binder	ABHD4 confirm
COc1ccc(Cn2c(C)cc(O)cc2=O)cc1	-1.2	-2.5	0.4	x	3.4	x
Cc1cc(NCc2ccccn2)n2ncc(-c3ccccc3)c2n1	1.4	45.2*	0.5	12.0	0.8	46.6*
NN1C(=O)/C(=C\c2ccco2)SC1=S	43.2*	41.5*	10.9	x	24.8	0.8
NC(=O)C1CCN(c2ncc(Br)cn2)CC1	3.0	6.8	0.8	x	x	x
O=C(O)c1ccc(NS(=O)(=O)c2ccc3c(c2)C(=O)c2ccccc2C3=O)cc1	-0.4	36.2*	4.7	x	10.0	58.0*
Nc1[nH]c(C(=O)c2ccc(Br)cc2)c(-c2ccc(Cl)c(Cl)c2)c1C(=O)NCCc1c[nH]c2ccccc12	-1.3	15.1	14.4	x	9.2	x
CC(C)=CCN1C(=O)[C@]2(OCCC=C[C@H]2C)c2c(Br)cccc21	-0.5	-5.7	1.9	x	1.7	x
O=C(N/N=C/C1CC=CCC1)c1ccc(O)cc1O (stereo not drawn)	0.3	8.3	12.8	10.4	1.2	x
O=C(N[C@H](C(=O)N1CCC[C@H]1C(=O)NC1CCCC1)c1ccccc1)C1CC1	-1.2	-4.4	-6.1	x	2.3	x
COC(=O)C1=C(C)N(Cc2ccccc2C(F)(F)F)C(=NCc2ccc3c(c2)OCO3)NC1CCc1ccccc1 (stereo not drawn)	3.5	11.2	-2.1	x	10.2	x
CS(=O)(=O)c1ccc(C(=O)OC2CCOC2=O)cc1[N+](=O)[O-] (stereo not drawn)	2.2	2.2	8.2	-3.1	1.6	x
Cc1c(C(=O)N2CCN(C(c3ccccc3)c3ccccc3)CC2)oc2ccccc12	-0.3	-4.5	-3.8	-37.9	6.7	x
CC(C)C(=O)Oc1ccc(CO)cc1[C@H](CCN(C(C)C)C(C)C)c1ccccc1	-1.8	1.4	5.5	x	0.3	x
CCN1/C(=C/c2ccc3cc(C)ccc3[n+]2C)Sc2ccc3sccc3c21	-0.5	-116.7	-65.5	-0.2	11.5	x
Cc1cc(NC(=O)CSc2nnnn2C)n(-c2ccccc2)n1	2.1	56.5*	4.0	-7.0	-1.5	-0.5
CCSC(=O)N=Nc1ccc(O)cc1	19.7	32.9*	15.8	30.6	5.3	14.8
O=C(/C(=N\Nc1ccc([N+](=O)[O-])cc1)Sc1nnnn1-c1ccccc1)c1ccccc1	4.5	5.1	9.4	-6.1	34.0	x
C[C@H]1CN([C@@H](C)CO)S(=O)(=O)c2ccc(Br)cc2O[C@H]1CN(C)Cc1ccccc1	3.3	75.4*	-0.2	-12.4	0.0	-9.2
Cc1cccc(C(=O)Nc2sc(-c3ccccc3)cc2C(=O)O)c1	8.3	51.2*	-78.0	-11.3	93.8*	52.6*
COC(=O)C1=C(C)N(Cc2ccccc2C(F)(F)F)C(=NCc2ccc(OC)cc2)NC1c1cccc(F)c1 (stereo not drawn)	-0.5	42.3*	0.8	x	5.4	66.4*
Cc1ccc(S(=O)(=O)N2CCOCC2)cc1NC(=O)COC(=O)CSc1ccc(Br)cc1C	1.8	-3.4	-18.6	-7.2	9.6	x
CCc1ccc(NC2=CC(=O)CC(c3ccco3)C2)cc1 (stereo not drawn)	5.1	37.5*	-1.6	0.8	3.3	12.0
O=C(N[C@@H](Cc1ccccc1)C(=O)OCc1ccccc1)c1nc[nH]c1C(=O)N1CCNCC1	-1.0	2.1	4.0	-1.3	1.2	x
CNc1ccc(S(=O)(=O)NCC(=O)OC(C)C(=O)N(C)Cc2ccccc2)cc1[N+](=O)[O-] (stereo not drawn)	-2.3	-2.0	9.7	6.5	3.8	x
CCC(C)Sc1cccc(-c2nc3ccc(C)cn3c2NCc2ccccc2)c1 (stereo not drawn)	0.9	35.9*!	4.9	-22.2	2.2	32.2*
